From ChEMBL document CHEMBL1125330, “N-substituted pyrazino[2,3-c][1,2,6]thiadiazine 2,2-dioxides. A new class of diuretics” (J Med Chem, 1992)

Assays:
Rattus norvegicus [1] = assay: Urinary sodium 1 hr after the compound was administered 10 mg/kg po in rat; format: ADME, organism-based, Urine; parameters: dose 10 mg/kg, route oral; conditions: in vivo
Outline: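 Onset and duration study in fasted, water-loaded male Sprague-Dawley rats housed two per metabolic cage, six pairs per group. Single oral dose given, then water 2.5 mL/100 g po. Urine volume and sodium (flame photometry) measured over 0-1, 1-2, 2-3, 3-4 and 4-6 h intervals. Mean values compared with vehicle by Student t-test.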

Rattus norvegicus [2] = assay: Mean potassium excretion in rats when compound administered at 2.5 mg/kg po and vehicle dosed at 8.4 umol/kg; format: ADME, organism-based; parameters: dose 2.5 mg/kg, route oral; conditions: in vivo
Outline: (§1)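 Male Sprague-Dawley rats (HC/CFY, 175-200 g), no food or water for 18 h before and during the test. Single gavage dose (2.5-160 mg/kg; vehicle 1% carboxymethyl cellulose/0.1% Tween 80, 0.5 mL/100 g bw), then distilled water 2.5 mL/100 g bw po. Individual metabolic cages, 6 h urine. K+ by flame photometry, Cl- colorimetric, as mequiv/6 h/kg bw; unpaired Student t-test vs control.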

Rattus norvegicus [3] = assay: Volume of urine 1 hr after the compound was administered 10 mg/kg po in rat; format: ADME, organism-based; parameters: dose 10 mg/kg, route oral; conditions: in vivo
Outline: (§2)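 Onset/duration protocol: male Sprague-Dawley rats (HC/CFY, 175-200 g), food and water withdrawn for 18 h before and during the test. Single gavage dose in 1% carboxymethyl cellulose/0.1% Tween 80 (0.5 mL/100 g bw), then distilled water load (2.5 mL/100 g bw po). Two rats per metabolic cage, six pairs per group. Urine collected at 0-1, 1-2, 2-3, 3-4 and 4-6 h; Na+ by flame photometry. Vehicle controls; nonpaired Student t-test.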

Rattus norvegicus [4] = assay: Volume of urine 2 hr after the compound was administered 10 mg/kg po in rat; format: ADME, organism-based; parameters: dose 10 mg/kg, route oral; conditions: in vivo; outline: as §2
Rattus norvegicus [5] = assay: Volume of urine 3h after the compound was administered 10 mg/kg po in rat; format: ADME, organism-based; parameters: dose 10 mg/kg, route oral; conditions: in vivo; outline: as §2
Rattus norvegicus [6] = assay: Volume of urine 4 hr after the compound was administered 10 mg/kg po in rat; format: ADME, organism-based; parameters: dose 10 mg/kg, route oral; conditions: in vivo; outline: as §2
Rattus norvegicus [7] = assay: Volume of urine 6 hr after the compound was administered 10 mg/kg po in rat; format: ADME, organism-based; parameters: dose 10 mg/kg, route oral; conditions: in vivo; outline: as §2
Rattus norvegicus [8] = assay: Mean Chlorine excretion in rats when compound administered at 2.5 mg/kg po and vehicle dosed at 8.4 umol/kg; format: ADME, organism-based; parameters: dose 2.5 mg/kg, route oral; conditions: in vivo; outline: as §1
Rattus norvegicus [9] = assay: Mean Chlorine excretion in rats when compound administered at 20 mg/kg po and vehicle dosed at 67.18 umol/kg; format: ADME, organism-based; parameters: dose 20 mg/kg, route oral; conditions: in vivo; outline: as §1
Rattus norvegicus [10] = assay: Mean Chlorine excretion in rats when compound administered at 40 mg/kg po and vehicle dosed at 134.35 umol/kg; format: ADME, organism-based; parameters: dose 40 mg/kg, route oral; conditions: in vivo; outline: as §1
Rattus norvegicus [11] = assay: Mean urinary output in rats when compound administered at 0 mg/kg po and vehicle dosed at 0 umol/kg; format: ADME, organism-based, Urine; parameters: dose 0 mg/kg, route oral; conditions: in vivo
Outline: (§3)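 Water-loaded male Sprague-Dawley rats (HC/CFY, 175-200 g) fasted and without water for 18 h. Oral gavage of 2.5-160 mg/kg in 1% CMC with 0.1% Tween 80, then distilled water 2.5 mL/100 g po. Urine collected 6 h in metabolic cages, mean output in mL/6 h/kg bw. Unpaired Student t-test against vehicle; dose-response by linear regression.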

Rattus norvegicus [12] = assay: Mean urinary output in rats when compound administered at 10 mg/kg po and vehicle dosed at 33.59 umol/kg; format: ADME, organism-based, Urine; parameters: dose 10 mg/kg, route oral; conditions: in vivo; outline: as §3
Rattus norvegicus [13] = assay: Mean urinary output in rats when compound administered at 2.5 mg/kg po and vehicle dosed at 8.4 umol/kg; format: ADME, organism-based, Urine; parameters: dose 2.5 mg/kg, route oral; conditions: in vivo; outline: as §3
Rattus norvegicus [14] = assay: Mean urinary output in rats when compound administered at 20 mg/kg po and vehicle dosed at 67.18 umol/kg; format: ADME, organism-based, Urine; parameters: dose 20 mg/kg, route oral; conditions: in vivo; outline: as §3
Rattus norvegicus [15] = assay: Mean urinary output in rats when compound administered at 40 mg/kg po and vehicle dosed at 134.35 umol/kg; format: ADME, organism-based, Urine; parameters: dose 40 mg/kg, route oral; conditions: in vivo; outline: as §3
Rattus norvegicus [16] = assay: Mean urinary output in rats when compound administered at 5 mg/kg po and vehicle dosed at 16.79 umol/kg; format: ADME, organism-based, Urine; parameters: dose 5 mg/kg, route oral; conditions: in vivo; outline: as §3
Rattus norvegicus [17] = assay: Mean urinary output in rats when compound administered at 80 mg/kg po and vehicle dosed at 268.71 umol/kg; format: ADME, organism-based, Urine; parameters: dose 80 mg/kg, route oral; conditions: in vivo; outline: as §3
[18] = Acute toxicity in mice when given po; format: organism-based; conditions: mouse, in vivo, read-out: DL50 (the source's name)
Outline: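 Male Swiss mice (SPF, HC/CFLP strain, 20–25 g), oral dosing; mortality followed over 15 days; LD50 derived by the Litchfield and Wilcoxon method.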

Rattus norvegicus [19] = assay: Dose required to produce an excretion of 2 mequiv of Na+/kg bw/6h vs control groups; format: functional
Outline: (§4)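 Male Sprague-Dawley rats (HC/CFY, 175-200 g), fasted and water-deprived 18 h before and during the test. Compound dosed by gavage in 1% carboxymethyl cellulose/0.1% Tween 80, then water load 2.5 mL/100 g bw po. Urine collected 6 h in metabolic cages; Na+ by flame photometry. Effective doses vs vehicle controls derived by linear regression of dose-response data.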

Rattus norvegicus [20] = species on record: Rattus norvegicus; assay: Dose required to produce increase in 50 % in urine production vs control groups; format: functional; conditions: Rattus norvegicus, Urine; outline: as §4
Rattus norvegicus [21] = assay: Post dosing time interval of maximum activity; format: functional
Outline: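 Interval of peak activity taken from timed urine collections (0-1, 1-2, 2-3, 3-4, 4-6 h) after a single oral dose in water-loaded fasted rats, […]. Urine volume and Na+ excretion followed over time.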

NS(=O)(=O)c1cc2c(cc1Cl)NCNS2(=O)=O [HYDROCHLOROTHIAZIDE]
Urinary Na+ (Rattus norvegicus [1]): 0.19 m equiv | K (Rattus norvegicus [2]): 1.26 m equiv 6hr-1 kg-1 (body weight)-1 | Urine volume (Rattus norvegicus [3]): 1.38 mL | Urine volume (Rattus norvegicus [4]): 4.97 mL | Urine volume (Rattus norvegicus [5]): 3.37 mL | Urine volume (Rattus norvegicus [6]): 2.92 mL | Urine volume (Rattus norvegicus [7]): 3.42 mL | Cl- (Rattus norvegicus [8]): 4.42 m equiv 6hr-1 kg-1 (body weight)-1 | Cl- (Rattus norvegicus [9]): 4.67 m equiv 6hr-1 kg-1 (body weight)-1 | Cl- (Rattus norvegicus [10]): 3.94 m equiv 6hr-1 kg-1 (body weight)-1 | V (Rattus norvegicus [11]): 24.3 ml 6hr-1 (kg of body weight)-1 | V (Rattus norvegicus [12]): 39.01 ml 6hr-1 (kg of body weight)-1 | V (Rattus norvegicus [13]): 32.5 ml 6hr-1 (kg of body weight)-1 | V (Rattus norvegicus [14]): 42.94 ml 6hr-1 (kg of body weight)-1 | V (Rattus norvegicus [15]): 44.48 ml 6hr-1 (kg of body weight)-1 | V (Rattus norvegicus [16]): 38.07 ml 6hr-1 (kg of body weight)-1 | V (Rattus norvegicus [17]): 47.06 ml 6hr-1 (kg of body weight)-1 | LD50 [18]: > 6000 mg/kg | ED2 (Rattus norvegicus [19]): 1.57 mg/kg | ED50 (Rattus norvegicus [20]): 4.86 mg/kg | Time (Rattus norvegicus [21]): 2 h
